Results from ChEMBL document CHEMBL1138564, “Microwave-induced synthesis and anti-microbial activities of 7,10,11,12-tetrahydrobenzo[c]acridin-8(9H)-one derivatives” (2009).
≈ marks a conversion by molar mass, not a printed value. Calls of active or inactive are those of the source. The rule behind the calls is not given here.

Assays:
[1] = tested on: Proteus vulgaris; test: Antimicrobial activity against Proteus vulgaris NCIM 2027 at 1000 ug/disk after 24 hrs by disk diffusion method; type: functional
Procedure, shortened: (§1)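 Disc diffusion on Mueller–Hinton agar. 100 µl of bacterial suspension at 10⁸ CFU/ml is spread on the plate. Discs carry test compounds at two loadings, dissolved in DMSO; DMSO alone serves as negative control. Ofloxacin disc is the positive reference. Plates are incubated at 37 °C for 24 h, and the inhibition zone diameter is measured.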

[2] = tested on: Rhodococcus corynebacterioides; test: Antimicrobial activity against Corynebacterium rubrum NCIM 2252 at 500 ug/disk after 24 hrs by disk diffusion method; type: functional; details: Rhodococcoides corynebacterioides; procedure, shortened: as §1
[3] = tested on: Aliivibrio fischeri; test: Antimicrobial activity against Vibrio fischeri NCIM 2154 at 1000 ug/disk after 24 hrs by disk diffusion method; type: functional; details: NCIM 2154, 24 h, read-out: DIZ
Procedure, shortened: (§2)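 Disc diffusion. 100 µl of bacterial suspension at 10⁸ CFU/ml was spread on Mueller–Hinton agar. Discs loaded with test compound dissolved in DMSO were placed on the lawn, with a DMSO-only disc as negative control. Plates were incubated at 37 °C for 24 h, and the inhibition zone diameter was measured.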

[4] = tested on: Aliivibrio fischeri; test: Antimicrobial activity against Vibrio fischeri NCIM 2154 after 24 hrs by serial dilution method; type: functional; details: NCIM 2154, 24 h
[5] = tested on: Aspergillus parasiticus; test: Antimicrobial activity against Aspergillus parasiticus NCIM 904 at 1000 ug/disk after 72 hrs by disk diffusion method; type: functional; details: NCIM 904, 72 h, read-out: DIZ
Procedure, shortened: (§3)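 Disc diffusion on Sabouraud's dextrose agar. 100 µl of fungal suspension at 10⁶ CFU/ml is spread on the plate. Discs carry test compounds at two loadings in DMSO; DMSO alone is the negative control. Clotrimazole disc is the positive reference. Plates are incubated at 27 °C for 72 h, and the zone of inhibition diameter is measured.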

[6] = tested on: Aliivibrio fischeri; test: Antimicrobial activity against Vibrio fischeri NCIM 2154 at 500 ug/disk after 24 hrs by disk diffusion method; type: functional; details: NCIM 2154, 24 h, read-out: DIZ; procedure, shortened: as §2
[7] = tested on: Bacillus cereus; test: Antimicrobial activity against Bacillus cereus NCIM 2155 at 500 ug/disk after 24 hrs by disk diffusion method; type: functional; details: NCIM 2155, 24 h, read-out: DIZ; procedure, shortened: as §1
[8] = tested on: Klebsiella aerogenes; test: Antimicrobial activity against Klebsiella aerogenes NCIM 2239 at 500 ug/disk after 24 hrs by disk diffusion method; type: functional; procedure, shortened: as §1
[9] = tested on: Rhodotorula mucilaginosa; test: Antimicrobial activity against Rhodotorula rubra NCIM 3174 at 1000 ug/disk after 72 hrs by disk diffusion method; type: functional; details: NCIM 3174, 72 h, read-out: DIZ
Procedure, shortened: (§4)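 Fungal disc diffusion. 100 µl of suspension at 10⁶ CFU/ml was spread on Sabouraud's dextrose agar. Discs carrying test compound in DMSO were applied, with a DMSO-only disc as negative control. Plates were incubated at 27 °C for 72 h, and the zone of inhibition diameter was measured.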

[10] = tested on: Pseudomonas aeruginosa; test: Antimicrobial activity against Pseudomonas aeruginosa NCIM 2200 at 1000 ug/disk after 24 hrs by disk diffusion method; type: functional; procedure, shortened: as §1
[11] = tested on: Salmonella typhimurium; test: Antimicrobial activity against Salmonella Typhimurium NCIM 2501 at 500 ug/disk after 24 hrs by disk diffusion method; type: functional, Salmonella enterica subsp. enterica serovar Typhimurium; details: Salmonella enterica, NCIM 2501, 24 h; read-out: DIZ; procedure, shortened: as §2
[12] = tested on: Rhodotorula mucilaginosa; test: Antimicrobial activity against Rhodotorula rubra NCIM 3174 after 72 hrs by serial dilution method; type: functional; details: NCIM 3174, 72 h
Procedure, shortened: (§5)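 MIC by broth dilution in Sabouraud's dextrose broth, run only on fungi found sensitive in the disc assay. Twofold serial dilutions were made in 1 ml broth per tube, covering 3.9 to 1000. Inoculated tubes were incubated at 27 °C for 72 h.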

[13] = tested on: Aspergillus parasiticus; test: Antimicrobial activity against Aspergillus parasiticus NCIM 904 at 500 ug/disk after 72 hrs by disk diffusion method; type: functional; details: NCIM 904, 72 h, read-out: DIZ; procedure, shortened: as §3
[14] = tested on: Lipomyces lipofer; test: Antimicrobial activity against Lipomyces lipofer NCIM 3252 at 500 ug/disk after 72 hrs by disk diffusion method; type: functional; details: NCIM 3252, 72 h, read-out: DIZ; procedure, shortened: as §3
[15] = tested on: Penicillium chrysogenum; test: Antimicrobial activity against Penicillium chrysogenum NCIM 707 at 500 ug/disk after 72 hrs by disk diffusion method; type: functional; procedure, shortened: as §3
[16] = tested on: Bacillus subtilis; test: Antimicrobial activity against Bacillus subtilis NCIM 2063 after 24 hrs by serial dilution method; type: functional; details: NCIM 2063, 24 h
Procedure, shortened: (§6)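 Broth dilution MIC in nutrient broth, run only for organisms found sensitive in disc diffusion. Compounds are two-fold serially diluted in 1 ml sterile broth per tube, spanning 3.9 to 1000. Inoculated tubes are incubated at 37 °C for 24 h.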

[17] = tested on: Aspergillus fumigatus; test: Antimicrobial activity against Aspergillus fumigatus NCIM 902 at 1000 ug/disk after 72 hrs by disk diffusion method; type: functional; details: NCIM 902, 72 h, read-out: DIZ; procedure, shortened: as §3
[18] = tested on: Rhodotorula mucilaginosa; test: Antimicrobial activity against Rhodotorula rubra NCIM 3174 at 500 ug/disk after 72 hrs by disk diffusion method; type: functional; details: NCIM 3174, 72 h, read-out: DIZ; procedure, shortened: as §4
[19] = tested on: Rhodococcus corynebacterioides; test: Antimicrobial activity against Corynebacterium rubrum NCIM 2252 at 1000 ug/disk after 24 hrs by disk diffusion method; type: functional; details: Rhodococcoides corynebacterioides; procedure, shortened: as §1
[20] = tested on: Bacillus subtilis; test: Antimicrobial activity against Bacillus subtilis NCIM 2063 at 500 ug/disk after 24 hrs by disk diffusion method; type: functional; details: NCIM 2063, 24 h, read-out: DIZ; procedure, shortened: as §1
[21] = tested on: Staphylococcus; test: Antimicrobial activity against Staphylococcus albus NCIM 2178 at 1000 ug/disk after 24 hrs by disk diffusion method; type: functional; procedure, shortened: as §2
[22] = tested on: Proteus vulgaris; test: Antimicrobial activity against Proteus vulgaris NCIM 2027 at 500 ug/disk after 24 hrs by disk diffusion method; type: functional; procedure, shortened: as §1
[23] = tested on: Bacillus cereus; test: Antimicrobial activity against Bacillus cereus NCIM 2155 at 1000 ug/disk after 24 hrs by disk diffusion method; type: functional; details: NCIM 2155, 24 h, read-out: DIZ; procedure, shortened: as §1
[24] = tested on: Escherichia coli; test: Antimicrobial activity against Escherichia coli NCIM 2065 at 1000 ug/disk after 24 hrs by disk diffusion method; type: functional; details: NCIM 2065, 24 h, read-out: DIZ; procedure, shortened: as §1
[25] = tested on: Escherichia coli; test: Antimicrobial activity against Escherichia coli NCIM 2065 at 500 ug/disk after 24 hrs by disk diffusion method; type: functional; details: NCIM 2065, 24 h, read-out: DIZ; procedure, shortened: as §1
[26] = tested on: Aspergillus flavus; test: Antimicrobial activity against Aspergillus flavus NCIM 902 at 500 ug/disk after 72 hrs by disk diffusion method; type: functional; details: NCIM 902, 72 h, read-out: DIZ; procedure, shortened: as §3
[27] = tested on: Escherichia coli; test: Antimicrobial activity against Escherichia coli NCIM 2065 after 24 hrs by serial dilution method; type: functional; details: NCIM 2065, 24 h; procedure, shortened: as §6
[28] = tested on: Lipomyces lipofer; test: Antimicrobial activity against Lipomyces lipofer NCIM 3252 at 1000 ug/disk after 72 hrs by disk diffusion method; type: functional; details: NCIM 3252, 72 h, read-out: DIZ; procedure, shortened: as §3
[29] = tested on: Klebsiella aerogenes; test: Antimicrobial activity against Klebsiella aerogenes NCIM 2239 at 1000 ug/disk after 24 hrs by disk diffusion method; type: functional; details: NCIM 2239, 24 h, read-out: DIZ; procedure, shortened: as §1
[30] = tested on: Trichoderma viride; test: Antimicrobial activity against Trichoderma viride NCIM 1195 at 500 ug/disk after 72 hrs by disk diffusion method; type: functional; details: NCIM 1195, 72 h, read-out: DIZ; procedure, shortened: as §4
[31] = tested on: Trichoderma viride; test: Antimicrobial activity against Trichoderma viride NCIM 1195 after 72 hrs by serial dilution method; type: functional; details: NCIM 1195, 72 h; procedure, shortened: as §5
[32] = tested on: Salmonella typhimurium; test: Antimicrobial activity against Salmonella Typhimurium NCIM 2501 at 1000 ug/disk after 24 hrs by disk diffusion method; type: functional, Salmonella enterica subsp. enterica serovar Typhimurium; details: Salmonella enterica, NCIM 2501, 24 h; read-out: DIZ; procedure, shortened: as §2
[33] = tested on: Staphylococcus; test: Antimicrobial activity against Staphylococcus albus NCIM 2178 at 500 ug/disk after 24 hrs by disk diffusion method; type: functional; procedure, shortened: as §2
[34] = tested on: Aspergillus flavus; test: Antimicrobial activity against Aspergillus flavus NCIM 902 at 1000 ug/disk after 72 hrs by disk diffusion method; type: functional; details: NCIM 902, 72 h, read-out: DIZ; procedure, shortened: as §3

For `CC1(C)CC(=O)C2=C(C1)Nc1c(ccc3ccccc13)C2c1ccccc1Cl` (centres undefined), the “diameter of the inhibition zone (DIZ)” value [1] was “inactive”, the “diameter of the inhibition zone (DIZ)” value [2] was “inactive” and the zone of inhibition at 1000 µg/disc [3] was 9 mm. For the same molecule, the MIC [4] was 62.5 µg/mL (≈ 161 µM), the zone of inhibition at 1000 µg/disc [5] was 10 mm and the zone of inhibition at 500 µg/disc [6] was 7 mm. The zone of inhibition at 500 µg/disc [7] was 8 mm, the “diameter of the inhibition zone (DIZ)” value [8] was “inactive” and the zone of inhibition at 1000 µg/disc [9] was 13 mm. For the same molecule, the “diameter of the inhibition zone (DIZ)” value [10] was “inactive”, the zone of inhibition at 500 µg/disc [11] was 10 mm and the MIC [12] was 15.6 µg/mL (≈ 40.2 µM). For the same molecule, the zone of inhibition at 500 µg/disc [13] was 8 mm, the zone of inhibition at 500 µg/disc [14] was 7 mm and the “diameter of the inhibition zone (DIZ)” value [15] was “inactive”. The MIC [16] was 62.5 µg/mL (≈ 161 µM), the zone of inhibition at 1000 µg/disc [17] was 8 mm and the zone of inhibition at 500 µg/disc [18] was 10 mm. For the same molecule, the “diameter of the inhibition zone (DIZ)” value [19] was “inactive”, the zone of inhibition at 500 µg/disc [20] was 7 mm and the “diameter of the inhibition zone (DIZ)” value [21] was “inactive”. The “diameter of the inhibition zone (DIZ)” value [22] was “inactive”, the zone of inhibition at 1000 µg/disc [23] was 11 mm and the zone of inhibition at 1000 µg/disc [24] was 8 mm. It also gave a zone of inhibition at 500 µg/disc [25] of 7 mm, a zone of inhibition at 500 µg/disc [26] of 8 mm and an MIC [27] of 125 µg/mL (≈ 322 µM). For the same molecule, the zone of inhibition at 1000 µg/disc [28] was 10 mm, the zone of inhibition at 1000 µg/disc [29] was 9 mm and the zone of inhibition at 500 µg/disc [30] was 7 mm. The MIC [31] was 125 µg/mL (≈ 322 µM), the zone of inhibition at 1000 µg/disc [32] was 13 mm and the “diameter of the inhibition zone (DIZ)” value [33] was “inactive”. The zone of inhibition at 1000 µg/disc [34] was 10 mm.
